Data set [1] in a line: 4 day oral dosing study in rats. Type of data set: in vivo.
Data set [2] in a line: in vitro biotransformation assays. Format: in vitro ADME.
A short description of a further data set: rabbit telemetry study. Type of data set: in vivo.
In another data set the test system is CYP2C subfamily. Put plainly: CYP inhibition in human liver microsomes, CYP2C subfamily. Format: in vitro ADME. Background: Liver microsomes are vesicles of endoplasmic reticulum, rich in cytochrome P450 enzymes.
Another data set concerns total Aβ1–x. The data set can be described thus: total Aβ1–x formation. Format: cell-based.
In data set [3] the target is T1, CYP3A4 (Homo sapiens, UniProt P08684). Put plainly: CYP 3A4 HLM time-dependent inhibition. Format: in vitro ADME.
T1 sequence (P08684 whole entry): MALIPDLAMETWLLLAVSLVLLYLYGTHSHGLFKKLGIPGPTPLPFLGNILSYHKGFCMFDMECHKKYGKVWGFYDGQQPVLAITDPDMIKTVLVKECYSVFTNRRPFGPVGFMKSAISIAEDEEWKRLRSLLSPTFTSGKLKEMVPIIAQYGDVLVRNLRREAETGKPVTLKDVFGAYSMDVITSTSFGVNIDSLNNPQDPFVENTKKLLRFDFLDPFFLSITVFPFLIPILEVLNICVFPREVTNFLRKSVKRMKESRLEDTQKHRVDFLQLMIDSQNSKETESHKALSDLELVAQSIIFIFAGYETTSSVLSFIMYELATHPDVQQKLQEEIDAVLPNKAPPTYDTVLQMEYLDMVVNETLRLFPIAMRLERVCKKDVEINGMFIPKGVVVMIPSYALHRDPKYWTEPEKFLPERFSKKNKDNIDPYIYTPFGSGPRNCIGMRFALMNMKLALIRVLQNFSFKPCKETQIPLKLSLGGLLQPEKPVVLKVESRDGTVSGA
The next data set concerns the target hERG ion channel (Homo sapiens, UniProt Q12809). Put plainly: hERG patch-clamp electrophysiology. Type of data set: cell-based.
A short description of the next data set: acute oral dose in dogs. Format: in vivo. The essentials:
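Dogs received a single acute oral dose of 300 mg/kg. Bilirubin and other clinical pathology were assessed, and plasma Cmax and AUC were measured. Margins were taken relative to projected human Cmax and AUC at the efficacious clinical dose.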

Another data set in a line: pharmacokinetics in dog. Conditions: male, beagle, in vivo, iv, 1 mg/kg.
Data set [4] in a line: projected human PK and dose. Conditions: 110 mg QD, steady state. The essentials:
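Human PK was predicted by allometric scaling of rat, dog and cynomolgus monkey PK, then combined with a rat PK/PD indirect response model.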

Data set [5] relates to rest of the CYP isoforms tested (other than the CYP2C subfamily). Put plainly: CYP inhibition in human liver microsomes, rest of isoforms. Type of data set: in vitro ADME.
Another data set is described as follows: pharmacokinetics in rat. The conditions noted are these: Sprague-Dawley, in vivo, iv, 2 mg/kg.
For the next data set, the system named is H4-APPsw cells. Put plainly: Aβ species in cultured H4-APPsw cells by mass spectrometry. Format: cell-based.
In the next data set the test system is CYP3A4 mRNA. Put plainly: CYP3A4 mRNA induction in cryopreserved primary human hepatocytes. Conditions: 3.3–10 μM. Type of data set: cell-based.
For data set [6] the following is noted: cited from earlier work.
In data set [7] the target is T1, CYP3A4. Put plainly: recombinant CYP3A4 inhibition. Format: in vitro ADME. The essentials:
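Recombinant human CYP3A4 was incubated with the test compound for 30 min, and an IC50 was determined.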

Data set [8] can be described thus: pharmacokinetics in cynomolgus monkey. The conditions noted are these: male, in vivo, iv, 1 mg/kg.
In the next data set the test system is Aβ peptide species. Conditions: intravenous administration; cited from earlier work.
Data set [9] can be described thus: 2-week oral repeat dose toxicity study in rats. Type of data set: in vivo. The essentials: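 Rats received the test compound orally for 2 weeks at 10, 30 and 100 mg/kg in repeat dosing. Endpoints included signs of stress, food consumption, duodenal histology for Notch-related goblet cell metaplasia, and liver for hepatotoxicity and necrosis.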
The nature of data set [10]: hemodynamics in conscious rats. Format: in vivo. The conditions noted are these: any dose studied.
A further data set is described as follows: Caco-2 permeability. Format: in vitro ADME. The conditions noted are these: human. (In general: Caco-2 monolayers are a common model of the intestinal barrier.)
A further data set has as its system Aβ1–37 and Aβ1–38. Put plainly: urea gel Western blotting of Aβ species. Type of data set: cell-based. Background: A western blot detects proteins with antibodies after separation by electrophoresis.
The mark [11] stands for this setting: single oral doses 10 to 1200 mg, multiweek daily 50 to 200 mg.

Values joined by “and” are separate entries in the source; they are usually repeats but may differ in a detail not shown here. Identical values can stand only once. Like-named read-outs stand apart in the source and are kept apart here.

We go through 4 molecules from publication PMC6421538 (ACS Medicinal Chemistry Letters, 2019).

The term clearance denotes the rate of elimination divided by the concentration. For orientation: IC50 means the concentration needed to halve the response being measured. In general, Papp refers to a coefficient for how fast a substance crosses the barrier.

Sequence of hERG ion channel (Q12809 whole entry): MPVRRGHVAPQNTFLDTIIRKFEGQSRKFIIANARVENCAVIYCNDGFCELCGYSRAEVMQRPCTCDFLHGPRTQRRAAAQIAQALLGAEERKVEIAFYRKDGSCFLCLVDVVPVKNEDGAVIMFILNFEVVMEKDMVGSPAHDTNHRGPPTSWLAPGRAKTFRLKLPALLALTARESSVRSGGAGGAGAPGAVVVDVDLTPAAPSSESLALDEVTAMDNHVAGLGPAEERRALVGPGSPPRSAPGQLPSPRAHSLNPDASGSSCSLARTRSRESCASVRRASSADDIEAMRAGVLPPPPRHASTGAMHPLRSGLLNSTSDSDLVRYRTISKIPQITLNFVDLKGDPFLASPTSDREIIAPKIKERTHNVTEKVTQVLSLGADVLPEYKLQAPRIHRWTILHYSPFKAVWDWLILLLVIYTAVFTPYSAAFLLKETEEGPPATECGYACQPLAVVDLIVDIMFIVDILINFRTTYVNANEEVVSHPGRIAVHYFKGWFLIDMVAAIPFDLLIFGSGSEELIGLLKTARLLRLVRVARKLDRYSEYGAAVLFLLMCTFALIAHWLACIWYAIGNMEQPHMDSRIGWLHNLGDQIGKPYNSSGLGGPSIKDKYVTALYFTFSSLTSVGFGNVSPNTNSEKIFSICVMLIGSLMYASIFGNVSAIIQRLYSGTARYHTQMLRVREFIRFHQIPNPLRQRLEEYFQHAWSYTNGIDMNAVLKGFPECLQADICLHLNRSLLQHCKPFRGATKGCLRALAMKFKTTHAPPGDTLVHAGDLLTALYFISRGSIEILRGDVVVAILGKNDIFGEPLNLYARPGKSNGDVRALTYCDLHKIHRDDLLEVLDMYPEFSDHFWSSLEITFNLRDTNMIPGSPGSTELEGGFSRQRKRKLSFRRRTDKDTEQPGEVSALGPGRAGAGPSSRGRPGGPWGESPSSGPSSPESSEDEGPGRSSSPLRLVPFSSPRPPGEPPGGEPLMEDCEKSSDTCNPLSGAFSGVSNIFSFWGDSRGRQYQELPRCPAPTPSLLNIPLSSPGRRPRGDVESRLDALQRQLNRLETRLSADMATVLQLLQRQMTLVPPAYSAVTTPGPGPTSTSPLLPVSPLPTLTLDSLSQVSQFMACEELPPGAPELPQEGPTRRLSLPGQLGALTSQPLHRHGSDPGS

Regarding `CNc1nc(Nc2ccc(-n3cnc(Cl)c3)c(OC)c2)nc2c1CC[C@H]2c1ccccc1` [Compound 3], the tissue examination finding entry in data set [1] (4 days oral, 10, 30, and 100 mg/kg) is “hepatocellular necrosis at all doses studied”. Also, the plasma bilirubin finding entry in data set [1] (4 days oral, all doses, visibly yellow plasma) is “increase in unconjugated bilirubin”. Moreover, the metabolism result in [2] is “confined to N-demethylation and monohydroxylation of the D-ring”. The “safety margin vs the hERG NOAEL” value in the data set “rabbit telemetry study” (rabbit telemetry) is 40 fold.

For `CNc1nc(Nc2ccc(-n3cnc(C)n3)c(OC)c2)nc2c1CC[C@H]2c1ccc(F)cc1` [Compound 4, (S)-7-(4-fluorophenyl)-N^2-(3-methoxy-4-(3-methyl-1H-1,2,4-triazol-1-yl)phenyl)-N^4-methyl-6,7-dihydro-5H-cyclopenta[d]pyrimidine-2,4-diamine], in the data set with CYP2C subfamily, the “CYP2C subfamily IC50s” value is listed as “single digit micromolar”. Moreover, the “total Aβ1–x” value in the data set on total Aβ1–x (concentrations up to 10 μM, Aβ1–x ELISA, H4-APPsw cells) is on record as “unchanged”. In addition, at CYP3A4 [3] (HLM), the “CYP 3A4 HLM time-dependent inhib. KI” value is 82.5 µM and 83 µM. In addition, the “fold less potent at hERG than compound 3” value on hERG ion channel is reported as 6 fold. Further, in “acute oral dose in dogs” (300 mg/kg), the “margin in Cmax to the projected efficacious clinical dose” value came to 43 fold. In addition, in “acute oral dose in dogs” (acute oral dose of 300 mg/kg), the tolerability result was “tolerated with no significant changes in bilirubin levels or other clinical pathological assessments”. The same molecule showed a clearance at 24 h in “pharmacokinetics in dog” of 12.5 ± 1.2 mL/min/kg. Further, the “projected human brain Aβ1–42 reduction” value in data set [4] turned out to be 31%. The IC50 in data set [5] was above 17 µM. In addition, the AMES result in “AMES” was “negative”. In addition, in “pharmacokinetics in rat”, the clearance at 24 h was 11.2 ± 0.4 mL/min/kg. In the data set with H4-APPsw cells, the “change in Aβ1–37 and Aβ1–38” value is recorded as “corresponding increase”; the “change in Aβ1–42 and Aβ1–40” value was “large decrease”. Moreover, in the data set with CYP3A4 mRNA, the “elevation of CYP3A4 mRNA” value was 36–43%. Further, in [6] (200 mg for 24 days), the ALT finding result is listed as “ALT elevations were observed”. In addition, the tolerability entry in data set [6] (dosed acutely) is given as “well tolerated”. In addition, in data set [6] (setting [11]), the “Aβ1–37 and Aβ1–38 in plasma and CSF” value was “dose-dependent increase”; the “Aβ1–42 and Aβ1–40 in plasma and CSF” value is on record as “decrease”; the “total Aβ1–x in plasma and CSF” value is “no change”. Besides, the IC50 on CYP3A4 [7] is 0.51 µM. In data set [8], this molecule returned a clearance at 24 h of 31.3 ± 9.5 mL/min/kg. Besides, the “distribution among Aβ peptide species in rat brain and CSF” value with Aβ peptide species is “same distribution among Aβ peptide species was recapitulated”. Moreover, in data set [9] (2-week oral), the “Notch-related goblet cell metaplasia in the duodenum” value is given as “no Notch-related goblet cell metaplasia”; the bilirubin finding entry was “minimal, nontoxicologically significant bilirubin elevation”; the hepatotoxicity or necrosis result is “no hepatotoxicity or necrosis was observed”. Besides, the tolerability entry in [9] (2-week oral, 10, 30, and 100 mg/kg) was “well tolerated”. Further, in data set [9] (2-week, 100 mg/kg oral), the “findings in high dose group” value is “stress and reduced food consumption effects”. Moreover, the “margin over the projected human efficacious exposure at the NOAEL” value in data set [9] (2-week, NOAEL 30 mg/kg, vs 4 μM·h) is reported as 48 fold. In addition, the “hemodynamic effects (blood pressure, heart rate)” value in [10] is given as “not seen”. This molecule gave a Papp in “Caco-2 permeability” of 3.5 ×10⁻⁶ cm/s. The “change in QTcf” value in the data set “rabbit telemetry study” (unconscious rabbits, 3 mg/kg) is “no change”. The same molecule showed an exposure in the data set “rabbit telemetry study” (unconscious rabbits, 10 mg/kg) of 50 µM. Besides, the hemodynamic effects result in “rabbit telemetry study” (unconscious rabbits, doses of 10 mg/kg and higher) is “increased blood pressure and decreased heart rate”.

Turning to `CNc1nc(Cc2ccccc2)nc(Nc2ccc(-n3cnc(C)c3)c(OC)c2)n1` [Compound 2, 6-benzyl-N2-(3-methoxy-4-(4-methyl-1H-imidazol-1-yl)phenyl)-N4-methyl-1,3,5-triazine-2,4-diamine], the CYP3A4 inhibition result on CYP3A4 [3] (in words) was “potent and time-dependent CYP3A4 inhibition”. The hERG inhibition result at hERG ion channel (in words) is “potent hERG inhibition”.

As to `CNc1nc(Nc2ccc(-n3cncn3)c(OC)c2)nc(-c2ccccc2)n1` [Compound 1], in the data set on total Aβ1–x, the “effect on total Aβ1–x formation” value is “No effect”. For the same molecule, the “levels of Aβ1–37 and Aβ1–38” value in the data set with Aβ1–37 and Aβ1–38 is reported as “increased levels”.
